Data as given in ChEMBL document CHEMBL3792280, “Design and synthesis of novel quinoxaline derivatives as potential candidates for treatment of multidrug-resistant and latent tuberculosis” (Bioorg Med Chem Lett, 2016).
≈ marks a conversion by molar mass, not a printed value.

Legend:
Assay type in all cases: functional
[1] = system: Mycobacterium tuberculosis; experiment: Antimicrobial activity against isoniazid resistant Mycobacterium tuberculosis SRI 1369 after 7 days; details: SRI 1369, 168 h
Summary of the method: (§1)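 MIC in µg/mL, retested on susceptible H37Rv (SRI 1345) in the same panel as single-drug-resistant strains: isoniazid-, rifampin- and ofloxacin-resistant. Percent inhibition recorded at the MIC concentration. Ratio taken as MIC H37Rv / MIC resistant strain.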

[2] = system: Mycobacterium tuberculosis; experiment: Antimicrobial activity against isoniazid resistant Mycobacterium tuberculosis SRI 1369 assessed as growth inhibition at MIC after 7 days; summary of the method: as §1
[3] = Ratio of MIC for Mycobacterium tuberculosis H37Rv SRI 1345 to MIC for isoniazid resistant Mycobacterium tuberculosis SRI 1369; summary of the method: as §1
[4] = system: Mycobacterium tuberculosis; experiment: Antimicrobial activity against rifampicin resistant Mycobacterium tuberculosis SRI 1367 after 7 days; details: SRI 1367, 168 h; summary of the method: as §1
[5] = system: Mycobacterium tuberculosis; experiment: Antimicrobial activity against rifampicin resistant Mycobacterium tuberculosis SRI 1367 assessed as growth inhibition at MIC after 7 days; summary of the method: as §1
[6] = Ratio of MIC for Mycobacterium tuberculosis H37Rv SRI 1345 to MIC for rifampicin resistant Mycobacterium tuberculosis SRI 1367; summary of the method: as §1
[7] = system: Mycobacterium tuberculosis; experiment: Antimicrobial activity against ofloxacin resistant Mycobacterium tuberculosis SRI 4000 after 7 days; details: SRI 4000, 168 h; summary of the method: as §1
[8] = system: Mycobacterium tuberculosis; experiment: Antimicrobial activity against ofloxacin resistant Mycobacterium tuberculosis SRI 4000 assessed as growth inhibition at MIC after 7 days; summary of the method: as §1
[9] = Ratio of MIC for Mycobacterium tuberculosis H37Rv SRI 1345 to MIC for ofloxacin resistant Mycobacterium tuberculosis SRI 4000; summary of the method: as §1

Structure (SMILES) | MIC [1] | growth inhibition (GI) [2] | Ratio [3] | MIC [4] | growth inhibition (GI) [5] | Ratio [6] | MIC [7] | growth inhibition (GI) [8] | Ratio [9]
O=C(c1ccco1)c1c(C(F)(F)F)[n+]([O-])c2cc(Cl)c(N3CCOCC3)cc2[n+]1[O-] | 0.5 mg/L (≈ 1.13 µM) | 78% | 4 | 0.5 mg/L (≈ 1.13 µM) | 66% | 4 | 0.25 mg/L (≈ 0.563 µM) | 76% | 8
CC(=O)c1c(C(F)(F)F)nc2cc(F)c(N3CCSCC3)cc2[n+]1[O-] | 0.75 mg/L (≈ 2 µM) | 89% | 1 | 0.38 mg/L (≈ 1.01 µM) | 75% | 2 | 0.19 mg/L (≈ 0.506 µM) | 62% | 4
Cc1c(C(=O)/C=C/c2ccccc2)[n+]([O-])c2cc(Cl)ccc2[n+]1[O-] | 1 mg/L (≈ 2.93 µM) | 64% | 2 | 0.5 mg/L (≈ 1.47 µM) | 51% | 4 | 0.5 mg/L (≈ 1.47 µM) | 100% | 4
NNC(=O)c1ccncc1 [ISONIAZID] |  |  |  | 0.02 mg/L (≈ 0.146 µM) | 55% |  |  |  | 
CC(=O)c1c(C(F)(F)F)[n+]([O-])c2cc(F)c(N3CCCCC3)cc2[n+]1[O-] | 0.25 mg/L (≈ 0.67 µM) | 57% |  | 0.25 mg/L (≈ 0.67 µM) | 68% |  | 0.25 mg/L (≈ 0.67 µM) | 84% | 
COC(=O)c1c(C(F)(F)F)[n+]([O-])c2ccc(N3CCN(c4ccc(F)cc4)CC3)cc2[n+]1[O-] | 0.19 mg/L (≈ 0.407 µM) | 51% | 8 | 0.19 mg/L (≈ 0.407 µM) | 73% | 8 | 0.19 mg/L (≈ 0.407 µM) | 81% | 8
CO[C@H]1/C=C/O[C@@]2(C)Oc3c(C)c(O)c4c(O)c(c(/C=N/N5CCN(C)CC5)c(O)c4c3C2=O)NC(=O)/C(C)=C\C=C\[C@H](C)[C@H](O)[C@@H](C)[C@@H](O)[C@@H](C)[C@H](OC(C)=O)[C@@H]1C [RIFAMPIN] | 0.05 mg/L (≈ 0.0608 µM) | 72% |  |  |  |  | 0.195 mg/L (≈ 0.237 µM) | 53% | 
